The values that follow come from ChEMBL document CHEMBL2203146, “Search for anticonvulsant and analgesic active derivatives of dihydrofuran-2(3H)-one” (Bioorg Med Chem, 2012).

The test system of data set [1] is Mus musculus. As to the kind of experiment: Anesthetic activity in albino CF1 mouse assessed as latency in response to thermal stimuli administered as 1% solution, sc measured after 15 mins by modified tail immersion test. In kind it is functional. The gist of the method: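 Male Albino Swiss (CD-1) mice, 6-8 per group, tested at 1% and 2% compound concentration. Tail distal 3 cm immersed in water at 50 ± 0.5 °C 15 min after treatment. Tail-withdrawal latency recorded with a 20 s cutoff. Value is % difference in latency vs vehicle-treated mice. Mean ± SEM, Student's t-test.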

Data set [2] has as its system Mus musculus. The data set can be described thus: Anesthetic activity in […] assessed as latency in response to thermal stimuli administered as 2% solution, sc measured after 15 mins by modified tail immersion test. The data set is classed as functional, albino CF1.
The test system of data set [3] is Mus musculus. The data set can be described thus: Anticonvulsant activity in albino CF1 mouse assessed as protection against subcutaneous metrazol-induced seizures at 30 to 300 mg/kg, ip after 0.5 to 4 hrs. The data set is classed as functional, organism-based. The gist of the method:
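CF No. 1 male mice dosed ip at 30, 100 or 300 mg/kg (saline or 0.5% methylcellulose), then given pentetrazole 85 mg/kg sc as 0.5% solution in posterior midline. Watched 30 min. Protection means no threshold seizure (single clonic spasm episode of at least 5 s). Expressed as protected/tested.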

Data set [4] concerns Mus musculus. As to the kind of experiment: Anticonvulsant activity in albino CF1 mouse assessed as protection against maximal electroshock-induced seizures at 100 mg/kg, ip after 0.5 hr. In kind it is functional, organism-based. Also on record: dose 100 mg/kg. The method in brief: (§1)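 Male albino CF No. 1 mice (18–25 g) dosed ip at 30, 100 and 300 mg/kg in saline or 0.5% methylcellulose, tested 15, 30, 60 and 240 min after dosing. Maximal electroshock seizures elicited with 60-cycle alternating current. Scored as animals protected/animals tested, small qualitative groups.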
(In general: In the maximal electroshock model the usual endpoint is tonic extension of the hind limbs.)

The subject of data set [5] is Mus musculus. The data set can be described thus: Neurotoxicity in albino CF1 mouse assessed as minimal motor impairment at 100 mg/kg, ip after 0.5 hr by rotorod test. The data set is classed as toxicity, organism-based. Set-up: dose 100 mg/kg, route intraperitoneal. The settings on record: in vivo. The method in brief:
(§2)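 Rotarod in male CF No. 1 mice after ip dosing (30, 100, 300 mg/kg; saline or 0.5% methylcellulose) at 15–240 min. Knurled plastic rod, 1-inch diameter, 6 rpm. Toxicity means failing to stay on for 1 min on three successive attempts. Recorded as toxic/tested.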
On the technique in general: The rotarod test checks motor coordination on a turning rod.

The subject of data set [6] is Mus musculus. The data set can be described thus: Anticonvulsant activity in albino CF1 mouse assessed as protection against maximal electroshock-induced seizures at 300 mg/kg, ip after 4 hrs. In kind it is functional, organism-based. Set-up: dose 300 mg/kg. The gist of the method:
as §1

For data set [7], the system named is Mus musculus. As to the kind of experiment: Neurotoxicity in albino CF1 mouse assessed as minimal motor impairment at 300 mg/kg, ip after 0.5 hr by rotorod test. The settings on record: in vivo. The data set is classed as toxicity, organism-based. Set-up: dose 300 mg/kg, route intraperitoneal. The method in brief: as §2
In data set [8] the test system is Mus musculus. As to the kind of experiment: Analgesic activity in albino CF1 mouse assessed as inhibition of heat-induced paw licking or jumping behaviour administered after 30 mins prior heat challenge by hot plate method. The data set is classed as functional. On the technique in general: Thermal pain tests record how soon the animal reacts.
For data set [9], the system named is Mus musculus. The data set can be described thus: […] activity in ip dosed albino CF1 mouse assessed as inhibition of phenylbenzoquinone-induced writhing administered after 30 mins prior challenge. The data set is classed as functional. The method in brief: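 Male Albino Swiss (CD-1) mice, 6-8 per dose. Compound given ip in 0.5% methylcellulose. 30 min later, 0.25 ml of 0.02% phenylbenzoquinone injected. After 5 min, writhes counted over 10 min. % effect = (vehicle mean − drug mean)/vehicle mean × 100. ED50 derived; Student's t-test.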

Data set [10] has as its system Mus musculus. The data set can be described thus: Neurotoxicity in albino CF1 mouse assessed as minimal motor impairment at 300 mg/kg, ip after 4 hrs by rotorod test. In kind it is toxicity, organism-based. Also on record: dose 300 mg/kg, route intraperitoneal. The settings on record: in vivo. The gist of the method: as §2
Data set [11] has as its system Mus musculus. The data set can be described thus: Neurotoxicity in albino CF1 mouse assessed as minimal motor impairment at 100 mg/kg, ip after 4 hrs by rotorod test. In kind it is toxicity, organism-based. Also on record: dose 100 mg/kg, route intraperitoneal. Particulars: in vivo. The method in brief: as §2
Data set [12] concerns Mus musculus. As to the kind of experiment: Anticonvulsant activity in albino CF1 mouse assessed as protection against maximal electroshock-induced seizures at 100 mg/kg, ip after 4 hrs. In kind it is functional, organism-based. Set-up: dose 100 mg/kg. The gist of the method:
as §1

Data set [13] relates to Mus musculus. The data set can be described thus: Anticonvulsant activity in albino CF1 mouse assessed as protection against maximal electroshock-induced seizures at 300 mg/kg, ip after 0.5 hr. Set-up: dose 300 mg/kg. The data set is classed as functional, organism-based. The gist of the method: as §1
Data set [14] relates to Mus musculus. As to the kind of experiment: Anticonvulsant activity in albino CF1 mouse assessed as protection against maximal electroshock-induced seizures at 100 mg/kg, ip after 0.25 hr. In kind it is functional, organism-based. Also on record: dose 100 mg/kg. The gist of the method:
as §1

Data set [15] concerns Mus musculus. As to the kind of experiment: Neurotoxicity in albino CF1 mouse assessed as minimal motor impairment at 100 mg/kg, ip after 0.25 hr by rotorod test. Particulars: in vivo. Also on record: dose 100 mg/kg, route intraperitoneal. The data set is classed as toxicity, organism-based. The method in brief: as §2
Data set [16] relates to Mus musculus. As to the kind of experiment: Neurotoxicity in albino CF1 mouse assessed as minimal motor impairment at 100 mg/kg, ip after 1 hr by rotorod test. The data set is classed as toxicity, organism-based. Set-up: dose 100 mg/kg, route intraperitoneal. Particulars: in vivo. The method in brief:
as §2

Data set [17] concerns Mus musculus. The data set can be described thus: Anticonvulsant activity in albino CF1 mouse assessed as protection against maximal electroshock-induced seizures at 100 mg/kg, ip after 1 hr. The data set is classed as functional, organism-based. Also on record: dose 100 mg/kg. The method in brief: as §1

The structures appear in SMILES notation. Calls of active or inactive are those of the source.

For the compound `CCN(CC)CC(=O)Nc1c(C)cccc1C` [LIDOCAINE], the Activity in data set [1] worked out at 132%; in [2] it was 173%.

Consider `COc1cccc(N2CCN(C3CCOC3=O)CC2)c1` (racemic), for which the Activity in [1] was 6%; in data set [5], “Non-toxic”; in data set [7] it was “Non-toxic”; in data set [2] it was 75%; in data set [10] it was “Non-toxic”; in data set [11] it was “Non-toxic”. Moreover, the outcome in data set [3], in data set [4], in [6] and in data set [12] was inactive. The ED50 (usually the dose that gives a 50% effect, or the effect in half of the subjects) in data set [8] was 3.2 mg/kg; in data set [9], 3 mg/kg. Further, the outcome in [13] was Active.

Turning to `CC1CC(NCc2ccccc2)C(=O)O1.Cl` (mixture of isomers), the outcome in data set [3], in [4], in [6], in [12] and in data set [13] was inactive. Besides, the Activity entry in data set [5], in [7], in data set [10] and in [11] was “Non-toxic” in each case.

As for `COc1ccc(CCN/C(C)=C2/CCOC2=O)cc1OC`, the result in [3], in data set [4], in [14], in data set [17], in data set [6] and in [12] was inactive. Also, the Activity entry in data set [15], in data set [16], in [5], in [7], in data set [10] and in data set [11] was “Non-toxic” in each case. Moreover, the outcome in data set [13] was Active.

For `O=C1OCCC1NCc1ccccc1C(F)(F)F` (racemic), the outcome in [3], in data set [4], in data set [6], in data set [12] and in data set [13] was inactive. The Activity entry in data set [5], in data set [7], in data set [10] and in data set [11] was “Non-toxic” each time.

Consider `Cl.O=C1OCCC1NCc1ccccc1` (racemic), for which the Activity in data set [1] was 1%; in [5] it was “Non-toxic”; in data set [7] it was “Non-toxic”; in data set [2], 64%; in data set [10], “Non-toxic”; in data set [11], “Non-toxic”. Moreover, the result in [3], in data set [4], in data set [6], in data set [12] and in [13] was inactive. Also, the median effective dose (ED50) was 4.3 mg/kg in [8] and 2.4 mg/kg in data set [9].

As to `Cl.O=C1OCCC1N1CCOCC1` (racemic), the outcome in data set [3], in [4], in data set [6], in data set [12] and in [13] was inactive. The Activity entry in [5] was “Non-toxic”; in [7], “Toxic”; in data set [10] it was “Non-toxic”; in data set [11], “Non-toxic”. The values for the ED50 in data set [8] and in [9] were 9.9 mg/kg and 5.4 mg/kg, respectively.

`O=C1OCCC1N1CCN(c2ccc(F)cc2)CC1` (racemic): the outcome in [3], in data set [4], in data set [6], in data set [12] and in [13] was inactive. The Activity result in [5], in data set [7], in data set [10] and in [11] was “Toxic” in each case.

As to `COc1ccc(CNC2CCOC2=O)cc1.Cl` (racemic), the result in [3], in [4], in data set [6], in data set [12] and in data set [13] was inactive. The Activity entry in data set [5], in data set [7], in data set [10] and in data set [11] was “Non-toxic” throughout.

In the case of `CN1CC[C@]23c4c5ccc(O)c4O[C@H]2[C@@H](O)C=C[C@H]3[C@H]1C5` [MORPHINE], the values for the ED50 in data set [8] and in [9] were 3.4 mg/kg and 2.4 mg/kg, respectively.

For the compound `CC(=O)Oc1ccccc1C(=O)O` [ASPIRIN], the ED50 in data set [9] turned out to be 39.2 mg/kg.

`COc1cc2c(cc1OC)CN(C1CCOC1=O)CC2` (racemic): the outcome in data set [3], in data set [4], in data set [6], in [12] and in [13] was inactive. Moreover, the Activity result in [5], in [7], in [10] and in data set [11] was “Non-toxic” throughout. The figures for the ED50 in data set [8] and in data set [9] were 39.8 mg/kg and 6.1 mg/kg, respectively.

Turning to `O=C1CC(N2CCN(c3ccccc3)CC2)CO1` (racemic), the outcome in data set [3], in [4], in data set [6], in data set [12] and in data set [13] was inactive. The Activity entry in data set [5] was “Toxic”; in data set [7], “Toxic”; in [10], “Non-toxic”; in [11], “Non-toxic”.

Consider `Cc1cccc(C)c1NC1CCOC1=O` (stereo unspecified), for which the outcome in data set [3], in [4], in data set [6], in data set [12] and in data set [13] was inactive. Besides, the Activity entry in data set [5], in data set [7], in data set [10] and in data set [11] was “Non-toxic” in each case.

With `COc1ccc(N2CCN(C3CCOC3=O)CC2)cc1` (racemic), the Activity in data set [1] is -3%; in data set [5], “Non-toxic”; in data set [7], “Non-toxic”; in [2], 49%; in data set [10], “Non-toxic”; in data set [11], “Non-toxic”. The result in data set [3], in [4], in [6], in [12] and in data set [13] was inactive. Also, the results for the median effective dose (ED50) in data set [8] and in [9] were 32.5 mg/kg and 9.6 mg/kg, respectively.

With `Cc1cccc(C)c1NC(=O)C1CCCCN1C` (stereo unspecified) [MEPIVACAINE], the values for the Activity in data set [1] and in data set [2] were 95% and 117%, respectively.

On to `O=C1OCCC1N1C(=O)c2ccccc2C1=O` (racemic), for which the outcome in [3], in data set [4], in [6], in data set [12] and in data set [13] was inactive. Besides, the Activity entry in [5] is “Toxic”; in [7], “Toxic”; in data set [10], “Non-toxic”; in data set [11] it was “Non-toxic”. Also, the figures for the ED50 in data set [8] and in data set [9] were 33.9 mg/kg and 4.5 mg/kg, respectively.
